Results published in the array DNA melting data of Ke et al. (doi:10.1101/2024.01.08.574731).

Key:
[1] = melting temperature; fluorescence melt of hairpins on a sequencing array, two-state fit, raised by 9.35 °C to match UV melts; conditions: sodium 0.088 M
In short: (§1)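 On a sequenced MiSeq flow cell, library hairpins with annealed Cy3 and quencher oligos were imaged for Cy3 fluorescence in 2.5 °C steps up to 60 °C, in 50 mM Na-HEPES pH 8.0, 25 mM NaCl. Normalisation used pre-quench Cy3 and control constructs. Bootstrapped two-state fits gave melting temperature and folding enthalpy, combined by inverse variance across four replicates and with fitted temperatures raised by 9.35 °C to match UV melts.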

[2] = folding enthalpy; higher = less favourable; fluorescence melt of hairpins on a sequencing array, two-state fit; conditions: sodium 0.088 M
In short: as §1

| Sequence | Tm [1] [°C] | folding enthalpy [2] [kcal/mol] |
| --- | --- | --- |
| GTTGACGAAAGTCACAAC ((((((....)))..))) | 36.2 | -9.62 |
| GCAGTGGGAAACCATTGC (((.(((....))).))) | 50.1 | -25.6 |
| GATCATTCGCATGATC ((((((....)))))) | 47.5 | -34 |
| GCCGACGAAAGTCATGGC ((((((....)))..))) | 51.6 | -34.5 |
| GGCGAAGGAAACTTCACC ((.((((....)))).)) | 42.6 | -32.8 |
| GCTTGCGAAAGCATTAGC ((((((....)))..))) | 42 | -15.2 |
| GCTATCGAAAGATTGAGC ((((((....)))..))) | 32.9 | -20.5 |
| GGTGTCGGAAACGATGCC ((..(((....)))..)) | 49.4 | -26.7 |
| GCGGATTCGAAAGAACGC (((..(((....)))))) | 45.1 | -27.2 |
| GATCTCCCGCGAGATC ((((((....)))))) | 52.7 | -32.3 |
| GATCAAGGCGTTGATC ((((((....)))))) | 48.5 | -35.8 |
| GCACTTGCGAAAGCATGC (((..(((....)))))) | 38.6 | -10.8 |
| GGCCACGAAAGTGTAGCC ((((((....)))..))) | 53.1 | -25 |
| GCATCCGAAAGGACGTGC ((((((....)))..))) | 38.3 | -19.4 |
| GGAATAGGAAACCATTCC (((((.(....).))))) | 34.3 | -25.7 |
| GATTGAGCGAAAGCTATC (((..(((....)))))) | 30.7 | -11.6 |
| GCGGTGGGAAACCGTCGC (((..((....))..))) | 55.5 | -14.3 |
| GATCCCCTAAGGGATC ((((((....)))))) | 63.2 | -39.1 |
| GCTGAGCCGAAAGGCAGC (((..(((....)))))) | 51.7 | -15.2 |
| GTACTGAAAAGTAC (((((....))))) | 46.8 | -20.8 |
| GATCGACTCCTCGATC ((((((....)))))) | 51.6 | -38.6 |
| GATCGATCCTTCGATC ((((((....)))))) | 55.5 | -45.3 |
| GCGCACGAAAGTGACGC ((((((....))).))) | 63.3 | -24 |

| Sequence | Tm [1] [°C] | folding enthalpy [2] [kcal/mol] |
| --- | --- | --- |
| GGTGATGGAAACATCGTC (..((((....))))..) | 32.9 | -18.1 |
| GGGTGTGGAAACGCACTC (.(((.(....).))).) | 47.9 | -24 |
| GTTAGCGAAAGCTGGAAC ((((((....)))..))) | 27 | -8.68 |
| GTGCAACGAAAGTTACAC (((.(((....))).))) | 44.9 | -22.6 |
| GATCGCCCGAGCGATC ((((((....)))))) | 67.5 | -37.4 |
| GATCCGTAAGCGGATC ((((((....)))))) | 59.3 | -35.3 |
| GAACTCGGAAACGAGCTC ((.((((....)))).)) | 42.2 | -19 |
| GATCCCTTCAGGGATC ((((((....)))))) | 68.3 | -31.4 |
| CGCGGACTTCTCCGCG ((((((....)))))) | 65.9 | -35.6 |
| GTAATTGAAAAATTAC ((((((....)))))) | 40.3 | -26.2 |
| GATCAACGTTTTGATC ((((((....)))))) | 42.8 | -30.4 |
| GAATACGAAAGTAATTC ((((((....))).))) | 34.1 | -13.6 |
| GCGGTCGAAAGACGGCGC ((((((....)))..))) | 63.9 | -31.3 |
| GGTTTTTCGAAAGAAACC (((..(((....)))))) | 34 | -18.8 |
| GTAGCCGAAAGGCTATAC ((((((....)))..))) | 47.1 | -10.2 |
| GATCACCCAGTGATC ((((((...)))))) | 57.2 | -38.1 |
| GCATGCGCGAAAGCGTGC (((..(((....)))))) | 51.8 | -13.4 |
| GCCTGGCGAAAGCCATGC ((.((((....)))).)) | 56.7 | -17.2 |
| GGTTCCGGAAACGGAGCC ((.((((....)))).)) | 58.4 | -41.6 |
| GGTGAAGGAAACTCCACC ((((.((....)).)))) | 39 | -31.3 |
| GCAGACGGAAACACCTGC ((((..(....)..)))) | 28.6 | -18.1 |
| GTCAGTACGAAAGTAGAC (((..(((....)))))) | 31 | -17.2 |
| GTAGAAGCGAAAGCTTAC (((..(((....)))))) | 30.1 | -11.6 |

| Sequence | Tm [1] [°C] | folding enthalpy [2] [kcal/mol] |
| --- | --- | --- |
| GCTCTTCGAAAGAATAGC (((.(((....))).))) | 38.5 | -30.7 |
| GCTGGACGAAAGTCAAGC (((.(((....))).))) | 58.7 | -38.3 |
| GCAAAGCCGAAAGGCTGC (((..(((....)))))) | 54 | -14.2 |
| GGATATGGAAACATATTC (.(((((....))))).) | 36.9 | -22.2 |
| GTTGGCCGAAAGGCGAAC (((.(((....))).))) | 57.4 | -26.6 |
| GTGCCTGGAAACAGACAC (((.(((....))).))) | 46.9 | -28.6 |
| GACGTCGCGAAAGCGGTC (((..(((....)))))) | 39.3 | -11.5 |
| GTTAATGGAAACATTGAC ((.((((....)))).)) | 37.3 | -26.1 |
| GCAACTACGAAAGTATGC (((..(((....)))))) | 32.1 | -16.5 |
| GTGCACGAAAGTGCCCAC ((((((....)))..))) | 40.7 | -7.58 |
| GATCGTGGCCACGATC ((((((....)))))) | 62.5 | -62.6 |
| GGGCAGGGAAACTTGCCC (((((.(....).))))) | 55.9 | -47.7 |
| GATCCCCTCGGGATC ((((((...)))))) | 61.4 | -35.6 |
| GACGTAGGAAACTACACC (..((((....))))..) | 25.2 | -10.2 |
| GCCGACTCGAAAGAGGGC (((..(((....)))))) | 47.1 | -23.1 |
| GGAATCCCGAAAGGGTCC (((..(((....)))))) | 33 | -13.2 |
| GGGTCTGGAAACGGACTC (.(((.(....).))).) | 37.5 | -28.3 |
| CGTGACCGGAAACGGACG (((..(((....)))))) | 36.2 | -15.7 |
| GCTGGCGGAAACGCTGGC ((..(((....)))..)) | 53.7 | -32.7 |
| GCCTCGCGAAAGCAACGC ((.(.((....)).).)) | 23.4 | -5.96 |
| GCTAGGGAAACCTAGC ((((((....)))))) | 58.4 | -36.9 |
| GAGTCACGAAAGTGGCTC (((.(((....))).))) | 64.7 | -39.4 |
| GCTGAGCGAAAGCACAGC ((((.((....)).)))) | 67.8 | -35.6 |

| Sequence | Tm [1] [°C] | folding enthalpy [2] [kcal/mol] |
| --- | --- | --- |
| AGTTTGAAAAAACT (((((....))))) | 33 | -12.1 |
| GATACGCGAAAGCGAATC (((.(((....))).))) | 49.4 | -21.6 |
| GCTTTGCGAAAGCTATGC ((.(.((....)).).)) | 45.6 | -12.6 |
| GATCATGTTCATGATC ((((((....)))))) | 52.5 | -43.1 |
| GGTCGCGAAAGCGAACC ((((((....))).))) | 67.3 | -15.2 |
| GATCATAAACATGATC ((((((....)))))) | 43.1 | -31 |
| GAGAACGAAAGTTATCTC ((((((....)))..))) | 43 | -26 |
| GCTGGTGGAAACACTGGC ((..(((....)))..)) | 45.9 | -30.1 |
| GTCCGTGGAAACACGGGC (.(((((....))))).) | 63.8 | -24.1 |
| GGAAAGGCGAAAGCCTCC (((..(((....)))))) | 41.3 | -10.6 |
| GTTAGAGGAAACTCTAGC (.(((((....))))).) | 34.5 | -23.1 |
| TCTGGGAAACCAGA (((((....))))) | 47.1 | -15 |
| GAGACTCCGAAAGGACTC (((..(((....)))))) | 25.6 | -12.8 |
| GCCCACGGAAACGCGGAC (.((.((....)).)).) | 32.8 | -18.4 |
| GTCGTCGAAAGACATGAC ((((((....)))..))) | 38.5 | -17.4 |
| GTCGTCGGAAACGGTGAC (((..((....))..))) | 42.4 | -24 |
| GGCTTGGGAAACCGAGTC (.((.((....)).)).) | 41.5 | -27.4 |
| GCCATGCGAAAGCTTCGC ((.(.((....)).).)) | 47.3 | -8.18 |
| GTCTTCGGAAACGAAAAC ((.((((....)))).)) | 29.2 | -15.4 |
| GATCAGTTCGCTGATC ((((((....)))))) | 54.1 | -44.9 |
| GCGATTACTCGC ((((....)))) | 49.3 | -23.7 |
| GGCTATCGAAAGATTGCC (((.(((....))).))) | 55.7 | -41.3 |
| GGGTATCCGAAAGGACCC (((..(((....)))))) | 43.9 | -18.6 |
